Measurements: ChEMBL document CHEMBL1122052, “Isomeric cyclopropyl ring-methylated homologues of trans-2-(2,5-dimethoxy-4-methylphenyl)cyclopropylamine, an hallucinogen analogue” (1982)
Active and inactive are the calls of the source. No cut-off for these calls is given here.

Key:
Mus musculus [1] = assay: Evaluated for ear-scratch response (hallucinogen like activity) in mice at a dose of 10.00 mg/Kg; type: functional
In short: (§1)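 Male albino Swiss-Webster derived mice, 25–40 g, group housed at 22–24 °C, 12–12 h light-dark cycle. HCl salt given ip in saline (0.1 mL/10 g body weight). Mice observed in groups of three, continuously for 30 min; total hindleg scratches of the back of the ear counted, with the hindleg then returned to the floor. Saline control included.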

Mus musculus [2] = assay: Evaluated for ear-scratch response (hallucinogen like activity) in mice at a dose of 5.00 mg/Kg; type: functional; in short: as §1
Mus musculus [3] = assay: Evaluated for ear-scratch response (hallucinogen like activity) in mice at a dose of 20.00 mg/Kg; type: functional; in short: as §1
Mus musculus [4] = species on record: Mus musculus; assay: Compound was evaluated for hallucinogenic activity in mice; Inactive; type: functional, organism-based; in short: as §1
Mus musculus [5] = assay: Evaluated for ear-scratch response (hallucinogen like activity) in mice at a dose of 1.25 mg/Kg; type: functional; in short: as §1
Mus musculus [6] = assay: Evaluated for ear-scratch response (hallucinogen like activity) in mice at a dose of 10.0 mg/Kg; type: functional; in short: as §1
Mus musculus [7] = assay: Evaluated for ear-scratch response (hallucinogen like activity) in mice at a dose of 20.0 mg/Kg; type: functional; in short: as §1
Mus musculus [8] = assay: Evaluated for ear-scratch response (hallucinogen like activity) in mice at a dose of 2.5 mg/Kg; type: functional; in short: as §1
Mus musculus [9] = assay: Evaluated for ear-scratch response (hallucinogen like activity) in mice at a dose of 4.00 mg/Kg; type: functional; in short: as §1
Mus musculus [10] = assay: Evaluated for ear-scratch response (hallucinogen like activity) in mice at a dose of 1.00 mg/Kg; type: functional; in short: as §1
Mus musculus [11] = assay: Evaluated for ear-scratch response (hallucinogen like activity) in mice at a dose of 2.00 mg/Kg; type: functional; in short: as §1

COc1cc(C2CC2N)c(OC)cc1C (configuration not stated)
No. of scratches (Mus musculus [1]): 56.2 | No. of scratches (Mus musculus [2]): 39.5 | No. of scratches (Mus musculus [3]): 64.2

CC[C@@H](N)Cc1cc(OC)c(C)cc1OC
Halucinogenic activity (Mus musculus [4]): inactive

COc1cc([C@@H]2[C@@H](C)[C@H]2N)c(OC)cc1C (stereo in doubt; 4a)
No. of scratches (Mus musculus [5]): 11.5 | No. of scratches (Mus musculus [6]): 12.8 | No. of scratches (Mus musculus [7]): 2.5 | No. of scratches (Mus musculus [8]): 10.8 | No. of scratches (Mus musculus [2]): 17.3

COc1cc(C[C@@H](C)N)c(OC)cc1C
No. of scratches (Mus musculus [9]): 79 | No. of scratches (Mus musculus [10]): 52.4 | No. of scratches (Mus musculus [11]): 109.2
